Screening data deposited in PubChem BioAssay by The Scripps Research Institute Molecular Screening Center.
OXTR ag: activates the human oxytocin receptor; CHO-OTR cells, Fluo-8 calcium fluorescence; normalized: DMSO 0%, oxytocin 100%; 0.32% of 320,000 active; activation, % at 3 µM; AID 2435; P30559;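 active = activation above the mean of all tested compounds plus 3 SD, cutoff set per screening run, cut at about 20% in these data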;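 note: peak over basal fluorescence ratio from a 100 s FLIPR kinetic read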
TAAR1 agonist: agonists of human TAAR1 | Q96RJ0 | CHO RD-HGA16 TAAR1, Fluo-8 calcium fluorescence; vehicle wells 0%, saturating PEA agonist 100% | activation, % at 3 µM | 0.99% of 360,000 active;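 active = activation above the mean activation of all test compounds in the run plus 3 SD, cut at about 38% in these data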
Target sequence (Q96RJ0 whole entry, looked up): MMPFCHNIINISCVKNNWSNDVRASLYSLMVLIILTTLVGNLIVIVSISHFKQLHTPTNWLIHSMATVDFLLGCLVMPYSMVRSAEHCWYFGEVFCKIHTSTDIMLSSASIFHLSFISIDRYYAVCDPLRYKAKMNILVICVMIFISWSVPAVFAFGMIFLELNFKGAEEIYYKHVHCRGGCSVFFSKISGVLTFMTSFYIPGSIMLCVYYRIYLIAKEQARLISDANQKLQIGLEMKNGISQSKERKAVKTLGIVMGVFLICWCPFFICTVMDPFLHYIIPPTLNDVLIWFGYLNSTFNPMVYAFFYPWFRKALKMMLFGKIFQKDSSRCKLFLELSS
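Repeats: no replicates (n 1) | Material: CHO-derived RD-HGA16 cells with stable Gα16 and human TAAR1 | Technique: Kinetic Fluo-8 calcium fluorescence | Schedule: 17-24 h seeding, 75 min 37 °C dye, 30 min RT | Evaluation: % activation from peak over basal fluorescence ratio, DMSO-to-PEA scaled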
OXTR potentiator: human OXTR potentiation; CHO-OTR cells, Fluo-8 calcium fluorescence, potentiator mode; 0% = oxytocin EC15, 100% = EC100; activation, % at 3 µM; 0.061% of 320,000 active; AID 2445;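 active = activation above that plate's cutoff, the mean activation of tested compounds plus 3 SD, cut at about 6.6% in these data, passing the limit was not always enough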
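System: human OTR in CHO cells / Also added: sub-maximal oxytocin, roughly EC15 / Control set: EC15 oxytocin low, 75 nM oxytocin high / Schedule: 6 min compound pre-incubation at room temperature, 100 s kinetic read / Compound: single-point 3.0 µM / Replication: singlicate / Technique: Fluo-8 calcium dye fluorescence / Read-out basis: % activation of max/min ratio relative to oxytocin controls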
V1aR counter: activates human V1a receptor in oxytocin agonist counter-screen. P37288. CHO-V1R cells, Fluo-8 calcium fluorescence, agonist mode; 0% DMSO, 100% 3 nM vasopressin. activation, % at 3 µM. 0.25% of 320,000 active;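 active = activation above the mean activation of all tested compounds plus 3 SD, per screening run, cut at about 20% in these data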;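 note: signal is peak over basal fluorescence ratio across a 100 second FLIPR read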
Target sequence (P37288 whole entry, looked up): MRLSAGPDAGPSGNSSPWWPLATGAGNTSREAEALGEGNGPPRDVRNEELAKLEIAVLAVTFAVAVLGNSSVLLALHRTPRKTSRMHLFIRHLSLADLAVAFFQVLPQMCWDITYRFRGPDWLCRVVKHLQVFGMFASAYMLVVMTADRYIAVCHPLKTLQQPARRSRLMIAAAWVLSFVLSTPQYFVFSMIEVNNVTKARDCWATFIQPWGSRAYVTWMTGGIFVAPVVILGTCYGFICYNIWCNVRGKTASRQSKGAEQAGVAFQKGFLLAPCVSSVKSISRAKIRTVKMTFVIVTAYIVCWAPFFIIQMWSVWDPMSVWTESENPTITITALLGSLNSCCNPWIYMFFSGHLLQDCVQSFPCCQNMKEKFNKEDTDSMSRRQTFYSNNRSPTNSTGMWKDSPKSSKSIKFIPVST
TAAR1 antag: human TAAR1 antagonism; Q96RJ0; 1.5% of 360,000 active; inhibition, % at 3 µM; CHO RD-HGA16 TAAR1, Fluo-8 calcium fluorescence, antagonist;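 active = inhibition above a per-plate cutoff, the mean inhibition of test compounds on that plate plus 3 SD, cut at about 49% in these data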
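System: CHO RD-HGA16 cells bearing hTAAR1. Reagent: EC80 β-phenethylamine stimulus. Schedule: seeding 17-24 h prior, 75-min 37 °C, 30-min RT dye loading. Signal: Fluo-8 intracellular calcium dye fluorescence, real-time kinetic reads. Read-out: % inhibition from peak post-agonist over basal fluorescence ratio. Benchmarks: vehicle wells and EC80 agonist wells. Replicates: n of 1.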
OXTR agonist cf: human OXTR agonism, confirmation | AID 434963 | activation, % at 3 µM | CHO-OTR cells, Fluo-8 calcium fluorescence, agonist | 20% of 390 active | shares compounds with OXTR ag;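 active = mean activation above about 20% derived from the earlier single-dose screen, limit read from the data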;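 note: peak over minimum fluorescence ratio per well during a 100 second FLIPR read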
V1R ag counter 3x: activates V1a receptor in oxytocin agonist counter-screen; shares compounds with OXTR ag; activation, % at 3 µM; CHO-V1R cells, Fluo-8 calcium fluorescence; 10% of 390 active;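 active = mean activation over triplicate exceeds the hit threshold set in the earlier primary screen, cut at about 20% in these data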;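 note: peak over basal fluorescence ratio within a 100 second read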
OXTR pot confirm: confirmation of human oxytocin receptor potentiators. shares compounds with OXTR potentiator. CHO-OTR cells, Fluo-8 calcium fluorescence, potentiation; scaled from low-dose to maximal oxytocin. activation, % at 3 µM. 180 tested, under 10 active;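 active = mean percent activation over triplicates above a cutoff set from solvent-only control plates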;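 note: compounds tested in the presence of an EC15 dose of oxytocin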
V1aR agonist cf: human V1a receptor agonism, confirmation; shares compounds with V1aR counter; CHO-V1R cells, Fluo-8 calcium fluorescence, agonist; activation, % at 3 µM; 20% of 180 active;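 active = average activation exceeds primary screen hit cutoff, cut at about 21% in these data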;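 note: peak over basal fluorescence ratio during a 100 s FLIPR read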
OXTR counter: counter-screen for V1a receptor agonists: oxytocin receptor agonists. shares compounds with V1aR counter. CHO-OTR cells, Fluo-8 calcium fluorescence, agonist. activation, % at 3 µM. 10% of 180 active. AID 434969;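 active = mean activation over three repeats above the cutoff from the earlier oxytocin receptor agonist screen, cut at about 20% in these data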;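 note: peak over minimum fluorescence ratio within a 100 second FLIPR read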
TAAR1 nonsel count: nonselective antagonist in TAAR1 antagonist counter-screen. 77% of 2,400 active. counterscreen cell line, calcium fluorescence, antagonist mode. inhibition, % at 3 µM. shares compounds with TAAR1 antag; in the data active = inhibition above about 22%;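 note: CHO-Ga16 host cells stimulated with ATP at an EC80 level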
TAAR1 antag conf: human TAAR1 antagonism, confirmed. shares compounds with TAAR1 antag. TAAR1-expressing cells, fluorescence antagonist read-out. inhibition, % at 3 µM. 40% of 2,400 active; in the data active = inhibition above about 49%;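 note: CHO-Ga16 host cells challenged with agonist PEA near its EC80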
Ga16 ag counter: nonselective Ga16 agonist in TAAR1 antagonist counter-screen | activation, % at 3 µM | AID 651953 | shares compounds with TAAR1 antag | Ga16-expressing cells, calcium fluorescence, agonist counterscreen | 18% of 2,400 active; in the data active = activation above about 12%
TAAR1 ag count: counter-screen for human TAAR1 antagonists: TAAR1 agonists; shares compounds with TAAR1 antag; hTAAR1 cell line, fluorescence activation, agonist mode; activation, % at 3 µM; 2% of 2,400 active; AID 651955; in the data active = activation above about 37%;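 note: CHO cells stably expressing TAAR1 with calcium dye readout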
Each line names hits and unclear results; the compound was inactive in the other large screens (follow-up assays come after a bar, where shown). Shown are actives, neighbours in structure and some others; about 2.3% of the full set was active somewhere.

Cc1[nH]c2ccc(OC(F)(F)F)cc2c1CCNCc1cccc([N+](=O)[O-])c1	OXTR ag 20, TAAR1 agonist 44, TAAR1 antag 49 | OXTR agonist cf inactive | V1R ag counter 3x inactive
CCCCn1nnnc1C(CCSC)N1CCC(n2c(=O)[nH]c3ccccc32)CC1 (centres undefined)	TAAR1 antag 65 (no result: OXTR ag, OXTR potentiator, V1aR counter) | TAAR1 nonsel count 29 | TAAR1 antag conf 54 | Ga16 ag counter inactive | TAAR1 ag count inactive
Cc1ccc2c(c1)C1CN(C)CCC1N2C(=O)Nc1cccc(Cl)c1 (centres undefined)	OXTR ag 30 | OXTR agonist cf inactive | V1R ag counter 3x inactive
COc1ccc(CC(C)NCCC(c2ccccc2)c2ccccc2)cc1 (centres undefined)	OXTR ag 21, TAAR1 agonist 42 | OXTR agonist cf inactive | V1R ag counter 3x inactive
CCCCn1nnnc1C(CCc1ccccc1)N1CCC(n2c(=O)[nH]c3ccccc32)CC1 (centres undefined)	TAAR1 antag 67 (no result: OXTR ag, OXTR potentiator, V1aR counter) | TAAR1 nonsel count inactive | TAAR1 antag conf inactive | Ga16 ag counter inactive | TAAR1 ag count inactive
CCN(CC)CCC(=O)O[C@H]1CC[C@]2(C)C3CC[C@@]4(C)C(CC[C@]4(C)O)C3CC[C@H]2C1 (some centres undefined)	TAAR1 agonist 43, TAAR1 antag 60
COc1cccc(NC(=O)[C@@H](NC(=O)N2C[C@H]3C[C@@H](C2)c2cccc(=O)n2C3)C(C)C)c1	OXTR potentiator 11 | OXTR pot confirm inactive
NC(Cc1ccccc1)c1csc(Nc2ccccn2)n1 (centres undefined)	none (no result: OXTR ag, OXTR potentiator, V1aR counter)
Cc1cc(C)cc(-n2c(C)cc(/C=C3\C(=O)NC(=O)N(C)C3=O)c2C)c1	TAAR1 agonist 38
Cc1cc(/C=C2\C(=O)NC(=O)N(c3cccc(F)c3)C2=O)c(C)n1-c1cc(C(=O)O)cc(C(=O)O)c1	none
CCOc1cc2c(cc1OCC)-n1cccc1C(c1cc(C)c(OC)cc1C)NC2 (centres undefined)	V1aR counter 29 | V1aR agonist cf inactive | OXTR counter inactive
COc1cc(CC2(CCc3ccncc3)C(=O)N(C)C(=O)N(C)C2=O)cc(OC)c1OC	none
CN1CCN(c2ccc([N+](=O)[O-])c(N)c2)CC1	none
CC[C@H]1CN2CCC1C[C@H]2[C@H](O)c1ccnc2ccc(OC)cc12 (some centres undefined)	none
CCCCn1nnnc1C(C1CC1)N1CCC(n2c(=O)[nH]c3ccccc32)CC1 (centres undefined)	TAAR1 antag 73 (no result: OXTR ag, OXTR potentiator, V1aR counter) | TAAR1 nonsel count 24 | TAAR1 antag conf inactive | Ga16 ag counter inactive | TAAR1 ag count inactive
CC(=O)OC1C(=O)OCC23CCC4(C)OC4C2OC2CC(OC(=O)C=CC=CC(=O)OCCC1C)C3(C)C21CO1 (centres undefined)	TAAR1 antag 65 (no result: OXTR ag, OXTR potentiator, V1aR counter)
CN1C(=O)NC(=O)C2(CCCC2)C1=O	none (no result: OXTR ag, OXTR potentiator, V1aR counter)
COc1cccc(C(c2nnnn2-c2c(C)cccc2C)N2CCC(n3c(=O)[nH]c4ccccc43)CC2)c1OC (centres undefined)	none (no result: OXTR ag, OXTR potentiator, V1aR counter)
COC(=O)C1C(OC(=O)c2ccccc2)CC2CCC1[N+]2(C)C (centres undefined)	none (no result: OXTR ag, OXTR potentiator, V1aR counter)
O=c1[nH]c2ccccc2n1C1CCN(C(c2ccnc3ccccc23)c2nnnn2-c2ccc3c(c2)OCCO3)CC1 (centres undefined)	TAAR1 antag 66 (no result: OXTR ag, OXTR potentiator, V1aR counter) | TAAR1 nonsel count inactive | TAAR1 antag conf inactive | Ga16 ag counter 13 | TAAR1 ag count 48
CC1=NCCc2c1[nH]c1cc(O)ccc21	OXTR ag 43, V1aR counter 30
CNC(=O)Oc1cccc2c1OC(C)(C)O2	none (no result: OXTR ag, OXTR potentiator, V1aR counter)
CCCCNC(C)Cc1ccccc1 (centres undefined)	none
CCCCn1nnnc1C(C1CC1)N1CCC2(CC1)C(=O)NCN2c1ccccc1 (centres undefined)	none (no result: OXTR ag, OXTR potentiator, V1aR counter)
Nc1nc(N)c2cnnn2n1	none (no result: OXTR ag, OXTR potentiator, V1aR counter)
NC(Cc1ccc(F)cc1)c1csc(Nc2ccccn2)n1 (centres undefined)	TAAR1 agonist 40 (no result: OXTR ag, OXTR potentiator, V1aR counter)
CCC(c1nnnn1Cc1ccccc1)N1CCC(n2c(=O)[nH]c3ccccc32)CC1 (centres undefined)	TAAR1 antag 72 (no result: OXTR ag, OXTR potentiator, V1aR counter) | TAAR1 nonsel count 35 | TAAR1 antag conf 56 | Ga16 ag counter inactive | TAAR1 ag count inactive
CCC(c1nnnn1-c1ccc(OC)cc1)N1CCC(n2c(=O)[nH]c3ccccc32)CC1 (centres undefined)	none (no result: OXTR ag, OXTR potentiator, V1aR counter)
CCOC(=O)C(NC(=O)CC)(Nc1ccc(C(O)(C(=O)OCC)C(F)(F)F)cc1C)C(F)(F)F (centres undefined)	none
CC(C)CC(C)N (centres undefined)	none
CN1CCN(c2ccc([N+](=O)[O-])c(SCCO)c2)CC1	OXTR potentiator 12 | OXTR pot confirm inactive
NC(Cc1ccc(Cl)cc1)c1csc(Nc2ccccn2)n1 (centres undefined)	TAAR1 agonist 44 (no result: OXTR ag, OXTR potentiator, V1aR counter)
COc1ccc2c3c([nH]c2c1)C(C)=NCC3	none
CC1NC(=O)NC(=O)C1Br (centres undefined)	none (no result: OXTR ag, OXTR potentiator, V1aR counter)
CCSC(=O)N1CCCCCC1	none
COc1ccc(-n2nnnc2C(CCc2ccccc2)N2CCC(n3c(=O)[nH]c4ccccc43)CC2)cc1 (centres undefined)	TAAR1 antag 57 (no result: OXTR ag, OXTR potentiator, V1aR counter) | TAAR1 nonsel count inactive | TAAR1 antag conf inactive | Ga16 ag counter inactive | TAAR1 ag count inactive
